From ChEMBL document CHEMBL1151729 (J Med Chem, 2008)
Active and inactive are the calls of the source. The calls are words filed in the database; no cut-off is given here.

What was measured:
Galectin-3 = Galectin-3 (Homo sapiens, UniProt P17931); assay: Binding affinity to galectin 3 at 20 degC by fluorescence polarization assay
Galectin-1 [1] = biological target: T1, Galectin-1 (Homo sapiens, UniProt P09382); assay: Binding affinity to galectin 1 at 0 degC by fluorescence polarization assay
Galectin-8 = biological target: T2, Galectin-8 (Homo sapiens, UniProt O00214); assay: (§1) Binding affinity to galectin 8N terminal domain at 20 degC by fluorescence polarization assay
T2 sequence (O00214 whole entry): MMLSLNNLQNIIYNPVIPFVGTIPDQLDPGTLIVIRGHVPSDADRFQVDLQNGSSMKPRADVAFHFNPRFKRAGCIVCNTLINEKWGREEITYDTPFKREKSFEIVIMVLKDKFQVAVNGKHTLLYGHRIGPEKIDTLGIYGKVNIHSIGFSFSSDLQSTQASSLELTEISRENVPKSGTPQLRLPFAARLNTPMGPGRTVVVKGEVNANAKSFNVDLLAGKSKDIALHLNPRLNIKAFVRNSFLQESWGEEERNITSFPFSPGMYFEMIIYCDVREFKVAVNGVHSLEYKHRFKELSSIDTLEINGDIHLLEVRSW

Galectin-9 = Galectin-9 (Homo sapiens, UniProt O00182); assay: Binding affinity to galectin 9N terminal domain at 0 degC by fluorescence polarization assay
Galectin-9, sequence (O00182 whole entry, the tested form may be a part): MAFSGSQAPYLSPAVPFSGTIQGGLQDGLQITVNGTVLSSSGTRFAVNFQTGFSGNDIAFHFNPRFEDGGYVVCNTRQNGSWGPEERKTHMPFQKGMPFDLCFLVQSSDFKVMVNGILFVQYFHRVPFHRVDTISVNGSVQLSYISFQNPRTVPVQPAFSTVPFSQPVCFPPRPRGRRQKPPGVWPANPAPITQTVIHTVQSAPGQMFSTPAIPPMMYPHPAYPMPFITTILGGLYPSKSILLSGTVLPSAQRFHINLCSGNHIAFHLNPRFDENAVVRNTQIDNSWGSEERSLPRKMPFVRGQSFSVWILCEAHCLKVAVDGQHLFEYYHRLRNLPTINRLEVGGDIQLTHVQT

Galectin-7 = Galectin-7 (Homo sapiens, UniProt P47929); assay: Binding affinity to galectin 7 at 0 degC by fluorescence polarization assay
Galectin-7, sequence (P47929 whole entry): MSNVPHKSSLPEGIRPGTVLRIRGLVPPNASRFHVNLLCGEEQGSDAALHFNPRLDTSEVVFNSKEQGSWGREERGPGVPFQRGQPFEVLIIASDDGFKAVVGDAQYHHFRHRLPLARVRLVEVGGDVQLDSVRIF

Galectin-1 [2] = biological target: T1, Galectin-1; assay: Binding affinity to galectin 1 at 20 degC by fluorescence polarization assay
[3] = biological target: T3, Galectin-8 (Homo sapiens) (UniProt O00214); assay: as §1
T3 sequence (whole entry): T2 sequence (O00214 whole entry)

A549 [4] = assay: Antimigratory effect in human A549 cells assessed as cell motility at 10 nM after 24 hrs relative to control; assay type: functional, cell-based
Summary of the method: (§2)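 Cell motility of human A549 non-small-cell lung and PC-3 hormone-refractory prostate cancer cells measured by computer-assisted phase-contrast quantitative videomicroscopy over 12 h and 24 h with inhibitor at 1, 10 or 100 nM. Motility calculated in µm per hour and expressed as % of untreated control (100%). Triplicate experiments, mean ± SEM, Mann-Whitney test versus control.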

PC-3 [5] = assay: Antimigratory effect in human PC-3 cells assessed as cell motility at 100 nM after 24 hrs relative to control; assay type: functional, cell-based; summary of the method: as §2
A549 [6] = assay: Antimigratory effect in human A549 cells assessed as cell motility at 100 nM after 24 hrs relative to control; assay type: functional, cell-based; summary of the method: as §2
PC-3 [7] = assay: Antimigratory effect in human PC-3 cells assessed as cell motility at 1 nM after 24 hrs relative to control; assay type: functional, cell-based; summary of the method: as §2

Galectin-3, sequence (P17931 whole entry): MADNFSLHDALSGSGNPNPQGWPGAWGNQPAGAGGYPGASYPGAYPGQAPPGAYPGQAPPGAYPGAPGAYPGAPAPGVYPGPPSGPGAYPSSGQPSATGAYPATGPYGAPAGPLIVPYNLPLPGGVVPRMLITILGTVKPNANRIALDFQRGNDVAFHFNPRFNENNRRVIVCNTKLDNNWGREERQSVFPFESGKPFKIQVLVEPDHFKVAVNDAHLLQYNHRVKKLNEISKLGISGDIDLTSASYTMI
T1 sequence (P09382 whole entry, the tested form may be a part): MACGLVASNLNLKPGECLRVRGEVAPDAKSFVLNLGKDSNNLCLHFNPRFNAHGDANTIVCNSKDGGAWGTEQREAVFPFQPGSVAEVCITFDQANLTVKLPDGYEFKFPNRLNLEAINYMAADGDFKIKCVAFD

Row | Kd (Galectin-3) [µM] | Kd (Galectin-1 [1]) [µM] | Kd (Galectin-8) [µM] | Kd (Galectin-9) [µM] | Kd (Galectin-7) [µM] | Kd (Galectin-1 [2]) [µM] | Activity [3] | SMILES | Activity (A549 [4]) | Activity (PC-3 [5]) | Activity (A549 [6]) | Activity (PC-3 [7])
1 | 2.5 | 14 | 530 | 1.6 | 54 |  |  | CO[C@@H]1O[C@H](CO)[C@@H](O[C@@H]2O[C@H](CO)[C@H](O)[C@H](O)[C@H]2O)[C@H](O)[C@H]1OC(=O)c1cccc2ccccc12 |  |  |  | 
2 |  | 35 |  | 7 | 4.3 |  | Active | O=C(N[C@H]1[C@@H](O)[C@@H](CO)O[C@@H](S[C@@H]2O[C@H](CO)[C@H](O)[C@H](NC(=O)c3ccccc3)[C@H]2O)[C@@H]1O)c1ccccc1 |  |  |  | 
3 |  | 2 | 100 | 1.8 | 2.1 |  |  | COc1cccc(C(=O)N[C@H]2[C@@H](O)[C@@H](CO)O[C@@H](S[C@@H]3O[C@H](CO)[C@H](O)[C@H](NC(=O)c4cccc(OC)c4)[C@H]3O)[C@@H]2O)c1 |  |  |  | 
4 | 4.4 | 25 |  | > 100 | 7.6 |  | Active | CO[C@@H]1O[C@H](CO)[C@@H](O[C@@H]2O[C@H](CO)[C@H](O)[C@H](NC(=O)c3cccc4ccccc34)[C@H]2O)[C@H](O)[C@H]1NC(C)=O |  |  |  | 
5 | 59 |  | 1000 | 490 | 550 |  |  | CC(=O)N[C@@H]1[C@@H](O)[C@H](O[C@@H]2O[C@H](CO)[C@H](O)[C@H](O)[C@H]2O)[C@@H](CO)O[C@H]1O |  |  |  | 
6 | 3.8 |  | 24 | 8.3 | 24 | 16.8 |  | O=C(O[C@H]1[C@@H](O)[C@@H](CO)O[C@@H](S[C@@H]2O[C@H](CO)[C@H](O)[C@H](OC(=O)c3cccc4ccccc34)[C@H]2O)[C@@H]1O)c1cccc2ccccc12 |  |  | Active | Active

Continued, molecule first:

Row | SMILES | Kd (Galectin-3) [µM] | Kd (Galectin-1 [1]) [µM] | Kd (Galectin-8) [µM] | Kd (Galectin-9) [µM] | Kd (Galectin-7) [µM] | Kd (Galectin-1 [2]) [µM] | Activity [3] | Activity (A549 [4]) | Activity (PC-3 [5]) | Activity (A549 [6]) | Activity (PC-3 [7])
7 | O=C(O[C@H]1[C@@H](O)[C@@H](CO)O[C@@H](S[C@@H]2O[C@H](CO)[C@H](O)[C@H](OC(=O)c3ccc4ccccc4c3)[C@H]2O)[C@@H]1O)c1ccc2ccccc2c1 | 10.7 |  | 100 | 2.8 | 48 | 14.7 |  |  |  |  | 
8 | O=C(O[C@H]1[C@@H](O)[C@@H](CO)O[C@@H](S[C@@H]2O[C@H](CO)[C@H](O)[C@H](OC(=O)c3ccccc3)[C@H]2O)[C@@H]1O)c1ccccc1 | 1.6 |  | 104 | 2.2 | 22 | 6.4 |  |  |  |  | 
9 | Cc1ccc(C(=O)O[C@H]2[C@@H](O)[C@@H](CO)O[C@@H](S[C@@H]3O[C@H](CO)[C@H](O)[C@H](OC(=O)c4ccc(C)cc4)[C@H]3O)[C@@H]2O)cc1 | 3.6 |  | 135 | 15 | 190 | 10.3 |  |  |  |  | 
10 | O=C(N[C@H]1[C@@H](O)[C@@H](CO)O[C@@H](S[C@@H]2O[C@H](CO)[C@H](O)[C@H](NC(=O)c3ccc4ccccc4c3)[C@H]2O)[C@@H]1O)c1ccc2ccccc2c1 | 0.16 | 9.6 | > 100 | 0.73 | 1.7 |  |  |  |  |  | 
11 | COc1cccc(C(=O)O[C@H]2[C@@H](O)[C@@H](CO)O[C@@H](S[C@@H]3O[C@H](CO)[C@H](O)[C@H](OC(=O)c4cccc(OC)c4)[C@H]3O)[C@@H]2O)c1 | 0.69 |  | 42 | 1.4 | 22 | 4.4 |  | Active | Active |  | 
